Measurements from ChEMBL document CHEMBL4219167, “Disulfiram-based disulfides as narrow-spectrum antibacterial agents” (Bioorg Med Chem Lett, 2018).

Legend:
Staphylococcus aureus [1] = assay: Synergistic antibacterial activity against vancomycin-intermediate resistant Staphylococcus aureus AR-217 assessed as fractional inhibitory concentration in presence of vancomycin after 20 hrs by checkerboard microdilution assay; type: functional
Burkholderia cepacia = assay: Antibacterial activity against Burkholderia cepacia UCB 717 after 20 hrs by broth microdilution assay; type: functional; settings: UCB 717, 20 h
In short: (§1)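 Medium is tryptic soy broth, 37°C. Overnight culture is adjusted to 0.5 McFarland, diluted 1:100 and exposed to serial dilutions (test agents from 1 mM or 1 mg/mL DMSO stocks; control antibiotics in water). Incubation lasts 20 h. MIC is the lowest concentration with no visible growth.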

Acinetobacter baumannii = assay: Antibacterial activity against Acinetobacter baumannii AB5075 after 20 hrs by broth microdilution assay; type: functional; settings: AB5075, 20 h
Enterococcus faecium = assay: Antibacterial activity against vancomycin-resistant Enterococcus faecium ATCC 700221 after 20 hrs by broth microdilution assay; type: functional; settings: ATCC 700221, 20 h
In short: (§2)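 Brain heart infusion broth at 37°C; E. faecium under 5% CO2. Cells at 0.5 McFarland are diluted 1:100 and exposed to serial dilutions (DMSO stocks 1 mM or 1 mg/mL; controls in water).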

Shigella dysenteriae = assay: Antibacterial activity against Shigella dysenteriae Newcastle 1934 after 20 hrs by broth microdilution assay; type: functional; settings: Newcastle 1934, 20 h; in short: as §1
Listeria monocytogenes = assay: Antibacterial activity against Listeria monocytogenes Gibson after 20 hrs by broth microdilution assay; type: functional; in short: as §2
Staphylococcus aureus [2] = assay: Synergistic antibacterial activity against vancomycin-resistant Staphylococcus aureus HIP14300 after 20 hrs in presence of vancomycin by checkerboard microdilution assay; type: functional; settings: HIP14300, 20 h
Streptococcus agalactiae = assay: Antibacterial activity against Streptococcus agalactiae SGBS005 after 20 hrs by broth microdilution assay; type: functional; settings: SGBS005, 20 h
Vibrio cholerae = assay: Antibacterial activity against Vibrio cholerae TS D4 after 20 hrs by Todd Hewitt broth broth microdilution method; type: functional; settings: TS D4, 20 h
Burkholderia multivorans = assay: Antibacterial activity against Burkholderia multivorans CF2 after 20 hrs by broth microdilution assay; type: functional; settings: CF2, 20 h; in short: as §1
Staphylococcus aureus [3] = assay: Synergistic antibacterial activity against vancomycin-resistant Staphylococcus aureus HIP14300 assessed as fractional inhibitory concentration in presence of vancomycin after 20 hrs by checkerboard microdilution assay; type: functional
Staphylococcus aureus [4] = assay: Antibacterial activity against methicillin-resistant Staphylococcus aureus COL after 20 hrs by broth microdilution assay; type: functional
Yersinia pestis [5] = assay: Antibacterial activity against Yersinia pestis Kim D2 after 20 hrs by broth microdilution assay; type: functional; settings: Kim D2, 20 h
Bacillus anthracis [6] = assay: Antibacterial activity against Bacillus anthracis Ames 35 after 20 hrs by broth microdilution assay; type: functional; settings: Ames 35, 20 h
Klebsiella pneumoniae = assay: Antibacterial activity against Klebsiella pneumoniae 700603 after 20 hrs by broth microdilution assay; type: functional; settings: Klebsiella pneumoniae, 700603, 20 h; in short: as §1
[7] = Selectivity index, ratio of IC50 for cytotoxicity against human HepG2 cells to MIC for antibacterial activity against vancomycin-intermediate resistant Staphylococcus aureus; type: toxicity, cell-based; settings: read-out: Selectivity Index
Pseudomonas aeruginosa = assay: Antibacterial activity against Pseudomonas aeruginosa ATCC 15442 after 20 hrs by broth microdilution assay; type: functional; settings: ATCC 15442, 20 h; in short: as §1
[8] = tested on: Staphylococcus epidermidis; assay: Synergistic antibacterial activity against vancomycin-intermediate resistant Staphylococcus epidermidis NRS53 after 20 hrs in presence of vancomycin by checkerboard microdilution assay; type: functional; settings: NRS53, 20 h
Staphylococcus aureus [9] = assay: Synergistic antibacterial activity against methicillin-resistant Staphylococcus aureus COL assessed as fractional inhibitory concentration in presence of vancomycin after 20 hrs by checkerboard microdilution assay; type: functional
[10] = rat, microsomes, 1 h
Yersinia pestis [11] = assay: Antibacterial activity against Yersinia pestis Kuma D7 after 20 hrs by broth microdilution assay; type: functional; settings: Kuma D7, 20 h
[12] = tested on: Staphylococcus epidermidis; assay: Synergistic antibacterial activity against vancomycin-intermediate resistant Staphylococcus epidermidis NRS53 assessed as vancomycin MIC after 20 hrs by checkerboard microdilution assay; type: functional; settings: NRS53, 20 h
Yersinia enterocolitica = assay: Antibacterial activity against Yersinia enterocolitica WA-314 after 20 hrs by broth microdilution assay; type: functional; settings: WA-314, 20 h
In short: (§3)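 Yersinia cultured in tryptic soy broth at 28°C. A 0.5 McFarland suspension diluted 1:100 receives serial dilutions of agents from 1 mM or 1 mg/mL DMSO stocks; control antibiotics are in water.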

Staphylococcus aureus [13] = assay: Antibacterial activity against vancomycin-resistant Staphylococcus aureus HIP14300 after 20 hrs by broth microdilution assay; type: functional; settings: HIP14300, 20 h
HepG2 = assay: Cytotoxicity against human HepG2 cells assessed as reduction in cell viability after 72 hrs by MTT assay; type: cell-based; settings: HepG2, 72 h
Bacillus anthracis [14] = assay: Antibacterial activity against Bacillus anthracis Sterne 34F2 after 20 hrs by broth microdilution assay; type: functional; settings: Sterne 34F2, 20 h
Bacillus anthracis [15] = assay: Antibacterial activity against Bacillus anthracis Weybridge after 20 hrs by broth microdilution assay; type: functional
Citrobacter freundii = assay: Antibacterial activity against Citrobacter freundii 4_7_47CFAA after 20 hrs by broth microdilution assay; type: functional
In short: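 Brucella broth, 37°C, 5% CO2. Inoculum is 0.5 McFarland diluted 1:100, with serial drug dilutions from DMSO stocks (1 mM or 1 mg/mL) and control antibiotics in water.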

Staphylococcus aureus [16] = assay: Synergistic antibacterial activity against methicillin-resistant Staphylococcus aureus COL in presence of vancomycin after 20 hrs by checkerboard microdilution assay; type: functional
Escherichia coli = assay: Antibacterial activity against Escherichia coli DC10B after 20 hrs by broth microdilution assay; type: functional; in short: as §1
[17] = Selectivity index, ratio of IC50 for cytotoxicity against human HepG2 cells to MIC for antibacterial activity against methicillin-resistant Staphylococcus aureus COL; type: toxicity, cell-based; settings: read-out: Selectivity Index
[18] = tested on: Staphylococcus epidermidis; assay: Synergistic antibacterial activity against vancomycin-intermediate resistant Staphylococcus epidermidis NRS53 assessed as fractional inhibitory concentration in presence of vancomycin after 20 hrs by checkerboard microdilution assay; type: functional
Staphylococcus aureus [19] = assay: Synergistic antibacterial activity against vancomycin-resistant Staphylococcus aureus HIP14300 assessed as vancomycin MIC after 20 hrs by checkerboard microdilution assay; type: functional; settings: HIP14300, 20 h
Salmonella typhi = assay: Antibacterial activity against Salmonella typhi Ty2 after 20 hrs by Todd Hewitt broth broth microdilution method; type: functional, Salmonella enterica subsp. enterica serovar Typhi str. Ty2; settings: Salmonella enterica
[20] = Selectivity index, ratio of IC50 for cytotoxicity against human HepG2 cells to MIC for antibacterial activity against vancomycin-resistant Staphylococcus aureus HIP14300; type: toxicity, cell-based; settings: read-out: Selectivity Index
Brucella neotomae = assay: Antibacterial activity against Brucella neotomae 5K33 after 20 hrs by broth microdilution assay; type: functional; settings: 5K33, 20 h
[21] = tested on: Staphylococcus epidermidis; assay: Antibacterial activity against vancomycin-intermediate resistant Staphylococcus epidermidis NRS53 after 20 hrs by broth microdilution assay; type: functional; settings: NRS53, 20 h
[22] = tested on: Yersinia pseudotuberculosis; assay: Antibacterial activity against Yersinia pseudotuberculosis P61 after 20 hrs by broth microdilution assay; type: functional; settings: P61, 20 h; in short: as §3
Staphylococcus aureus [23] = assay: Synergistic antibacterial activity against vancomycin-intermediate resistant Staphylococcus aureus AR-217 after 20 hrs in presence of vancomycin by checkerboard microdilution assay; type: functional; settings: AR-217, 20 h
Staphylococcus aureus [24] = assay: Synergistic antibacterial activity against methicillin-resistant Staphylococcus aureus COL assessed as vancomycin MIC after 20 hrs by checkerboard microdilution assay; type: functional
[25] = rat, microsomes
Staphylococcus aureus [26] = assay: Antibacterial activity against vancomycin-intermediate resistant Staphylococcus aureus AR-217 after 20 hrs by broth microdilution assay; type: functional; settings: AR-217, 20 h
[27] = tested on: Staphylococcus epidermidis; assay: Antibacterial activity against vancomycin-intermediate resistant Staphylococcus epidermidis NRS6 after 20 hrs by broth microdilution assay; type: functional; settings: NRS6, 20 h
Micrococcus luteus = assay: Antibacterial activity against Micrococcus luteus SK58 after 20 hrs by broth microdilution assay; type: functional; settings: SK58, 20 h
Proteus mirabilis = assay: Antibacterial activity against Proteus mirabilis HM-752 after 20 hrs by broth microdilution assay; type: functional; settings: HM-752, 20 h; in short: as §1
Streptococcus pneumoniae = assay: Antibacterial activity against Streptococcus pneumoniae TCH8431 after 20 hrs by broth microdilution assay; type: functional; settings: TCH8431, 20 h
Streptococcus pyogenes = assay: Antibacterial activity against Streptococcus pyogenes H293 after 20 hrs by broth microdilution assay; type: functional; settings: H293, 20 h
Staphylococcus aureus [28] = assay: Synergistic antibacterial activity against vancomycin-intermediate resistant Staphylococcus aureus AR-217 assessed as vancomycin MIC after 20 hrs by checkerboard microdilution assay; type: functional; settings: AR-217, 20 h
Rhodococcus erythropolis = assay: Antibacterial activity against Rhodococcus erythropolis SK121 after 20 hrs by broth microdilution assay; type: functional; settings: SK121, 20 h
In short: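 R. erythropolis grown in brain heart infusion broth at 30°C. A 0.5 McFarland suspension diluted 1:100 is treated with serial dilutions from 1 mM or 1 mg/mL DMSO stocks; control antibiotics are in water.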

Staphylococcus aureus [29] = assay: Antibacterial activity against methicillin-resistant Staphylococcus aureus; type: functional
Bacillus cereus = assay: Antibacterial activity against Bacillus cereus Gibson 971 after 20 hrs by broth microdilution assay; type: functional; settings: Gibson 971, 20 h
Francisella tularensis = assay: Antibacterial activity against Francisella tularensis Utah 112 after 20 hrs by broth microdilution assay; type: functional; settings: Utah 112, 20 h
Corynebacterium striatum = assay: Antibacterial activity against Corynebacterium striatum FS-1 after 20 hrs by broth microdilution assay; type: functional; settings: FS-1, 20 h

CCCCCCCCSSC(=S)N(CC)CC
2 µg/mL: MIC [12] | MIC [21]
0.25 µg/mL: MIC (Staphylococcus aureus [16]) | MIC (Staphylococcus aureus [23])
1.02 h: beta t1/2 [25]
50 µM: IC50 (HepG2)
32 µM: MIC (Streptococcus agalactiae) | MIC (Yersinia pestis [5]) | MIC (Yersinia pestis [11])
0.5: FIC (Staphylococcus aureus [3])
8 µM: MIC (Enterococcus faecium)
4 µM: MIC (Listeria monocytogenes) | MIC (Staphylococcus aureus [4]) | MIC (Bacillus anthracis [6]) | MIC (Staphylococcus aureus [13]) | MIC (Staphylococcus aureus [26]) | MIC [27]
> 32 µM: MIC (Burkholderia cepacia) | MIC (Acinetobacter baumannii) | MIC (Shigella dysenteriae) | MIC (Vibrio cholerae) | MIC (Burkholderia multivorans) | MIC (Klebsiella pneumoniae) | MIC (Pseudomonas aeruginosa) | MIC (Yersinia enterocolitica) | MIC (Citrobacter freundii) | MIC (Escherichia coli) | MIC (Salmonella typhi) | MIC (Brucella neotomae) | MIC [22] | MIC (Proteus mirabilis)
0.75: FIC (Staphylococcus aureus [9]) | FIC [18]
2 µM: MIC (Bacillus anthracis [14]) | MIC (Bacillus anthracis [15])
22.6 µL/min/mg: CLH [10]
16 µM: MIC (Micrococcus luteus)
> 13: selectivity ratio [7] | selectivity ratio [17] | selectivity ratio [20]
1 µg/mL: MIC (Staphylococcus aureus [2]) | MIC [8] | MIC (Staphylococcus aureus [19]) | MIC (Staphylococcus aureus [24])
0.56: FIC (Staphylococcus aureus [1])

CCN(CC)C(=S)SSC(=S)N(CC)CC
8 µM: MIC (Staphylococcus aureus [26])
8 µg/mL: MIC (Staphylococcus aureus [19])
38 µM: IC50 (HepG2)
16 µM: MIC (Streptococcus pyogenes) | MIC (Rhodococcus erythropolis)
> 32 µM: MIC (Burkholderia cepacia) | MIC (Acinetobacter baumannii) | MIC (Streptococcus pneumoniae) | MIC (Enterococcus faecium) | MIC (Shigella dysenteriae) | MIC (Listeria monocytogenes) | MIC (Streptococcus agalactiae) | MIC (Vibrio cholerae) | MIC (Klebsiella pneumoniae) | MIC (Pseudomonas aeruginosa) | MIC (Yersinia enterocolitica) | MIC (Citrobacter freundii) | MIC (Escherichia coli) | MIC (Brucella neotomae) | MIC [22] | MIC (Proteus mirabilis) | MIC (Corynebacterium striatum)
2 µg/mL: MIC (Staphylococcus aureus [2]) | MIC (Staphylococcus aureus [28]) | MIC [8]
4 µM: MIC (Bacillus cereus)
4 µg/mL: MIC [12] | MIC [21]
4 to 32 µg/mL: MIC (Staphylococcus aureus [29])
32 µM: MIC (Burkholderia multivorans) | MIC (Staphylococcus aureus [4]) | MIC (Yersinia pestis [5]) | MIC (Yersinia pestis [11]) | MIC (Staphylococcus aureus [13]) | MIC [27] | MIC (Micrococcus luteus) | MIC (Francisella tularensis)
